Source: ChEMBL document CHEMBL4699552, “Paecilosetin Derivatives as Potent Antimicrobial Agents from Isaria farinosa” (J Nat Prod, 2020)

How the values were obtained:
Staphylococcus aureus [1] = assay: Antimicrobial activity against methicillin-sensitive Staphylococcus aureus ATCC 29213 assessed as reduction in microbial growth after 24 hrs by microdilution method; assay type: functional
In short: (§1)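 Bacterial MICs by CLSI M7 broth microdilution on ATCC strains. Concentrations ran from 256 to 0.5 µg/mL, with 24 h incubation at 35 °C. MIC is the lowest concentration with no visible growth. Duplicate assays.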

Staphylococcus aureus [2] = assay: Antimicrobial activity against methicillin-resistant Staphylococcus aureus ATCC 33591 assessed as reduction in microbial growth after 24 hrs by microdilution method; assay type: functional
In short: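 Broth microdilution per CLSI M7; test range 256 to 0.5 µg/mL; plates incubated at 35 °C and read at 24 h for bacteria; MIC taken as lowest concentration preventing visible growth in the wells; run in duplicate.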

Trichophyton rubrum = assay: Antifungal activity against Trichophyton rubrum SNB-TR1 assessed as reduction in microbial growth after 5 days by microdilution method; assay type: functional; settings: SNB-TR1, 120 h, time 5 day
In short: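 CLSI M38 broth microdilution on a clinical dermatophyte isolate. Serial dilutions from 256 to 0.5 µg/mL, incubated at 35 °C and read after 5 days. MIC is the lowest concentration preventing visible growth. Run in duplicate.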

Escherichia coli = assay: Antimicrobial activity against Escherichia coli ATCC 25922 assessed as reduction in microbial growth after 24 hrs by microdilution method; assay type: functional; in short: as §1
MRC5 = assay: Cytotoxicity against human MRC5 cells assessed as reduction in cell viability after 72 hrs by CellTiter Glo assay; assay type: cell-based; settings: MRC5, 72 h
In short: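 Lung fibroblasts from ATCC, grown in DMEM with 10% FCS and 1% glutamine at 37 °C under 5% CO2, were seeded at 3 × 10^3 cells/well. After 24 h they were dosed at 10 final concentrations by serial dilution in medium, with vehicle controls. After 72 h, viability was read by CellTiter Glo luminescence (15 min). Triplicate runs; IC50 from four- or five-parameter logistic fits.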

Candida albicans [3] = assay: Antifungal activity against Candida albicans ATCC 10231 assessed as reduction in microbial growth after 48 h by microdilution method; settings: ATCC 10231, 48 h
Candida albicans [4] = assay: Antifungal activity against Candida albicans ATCC 10231 assessed as reduction in microbial growth after 5 days by microdilution method; assay type: functional; settings: ATCC 10231, 120 h, time 5 day

Row | Compound | MIC (Staphylococcus aureus [1]) | MIC (Staphylococcus aureus [2]) | MIC (Trichophyton rubrum) | MIC (Escherichia coli) | IC50 (MRC5) | MIC (Candida albicans [3]) | MIC (Candida albicans [4])
1 | C/C=C/[C@@H]1C=C[C@@H]2C[C@H](C)CC[C@H]2[C@]1(C)/C(O)=C1\C(=O)N[C@@H]([C@@H](C)O)C1=O | 8 µg/mL | 16 µg/mL | 64 µg/mL | > 256 µg/mL | 50.3 µM | 128 µg/mL | 
2 | GENTAMICIN |  |  |  | 8 µg/mL |  |  | 
3 | C/C=C/[C@@H]1C=C[C@@H]2C[C@H](C)CC[C@H]2[C@]1(C)/C(O)=C1\C(=O)N[C@@H]([C@H](C)O)C1=O | 2 µg/mL | 2 µg/mL | 32 µg/mL | > 256 µg/mL | 40 µM | 16 µg/mL | 
4 | C/C=C/[C@@H]1C=C[C@@H]2C[C@H](CO)CC[C@H]2[C@]1(C)/C(O)=C1\C(=O)N[C@@H]([C@@H](C)O)C1=O | > 256 µg/mL | > 256 µg/mL | > 256 µg/mL | > 256 µg/mL |  | > 256 µg/mL | 
5 | C/C=C/[C@@H]1C=C[C@@H]2C[C@H](CO)CC[C@H]2[C@]1(C)/C(O)=C1\C(=O)N[C@@H]([C@H](C)O)C1=O | > 256 µg/mL | > 256 µg/mL | > 256 µg/mL | 256 µg/mL |  | > 256 µg/mL | 
6 | OC(Cn1cncn1)(Cn1cncn1)c1ccc(F)cc1F [FLUCONAZOLE] |  |  | 4 µg/mL |  |  |  | 1 µg/mL
7 | C/C=C1\NC(=O)C(C(=O)[C@@]2(C)[C@@H]3CC[C@@H](CO)C[C@H]3C=C[C@H]2/C=C/C)=C1O | 64 µg/mL | 128 µg/mL | > 256 µg/mL | > 256 µg/mL | 106 µM | > 256 µg/mL | 
8 | C/C=C1\NC(=O)C(C(=O)[C@@]2(C)[C@@H]3CC[C@@H](C)C[C@H]3C=C[C@H]2/C=C/C)=C1O | 2 µg/mL | 1 µg/mL | 32 µg/mL | > 256 µg/mL | 24.2 µM | 32 µg/mL | 
9 | Cc1onc(-c2ccccc2)c1C(=O)N[C@@H]1C(=O)N2[C@@H]1SC(C)(C)[C@@H]2C(=O)O [OXACILLIN] | 0.25 µg/mL |  |  |  |  |  | 
